High-throughput results (PubChem)
This is a sample that favours compounds with a hit; in the whole collection about 3% have one here.
Insulin prom up = MIN6 insulin promoter up-regulation | MIN6 insulin promoter-GFP reporter, high-content imaging; stronger effect = higher value | z-score at 5 µM | 190,000 compounds, 0.3% hits;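 active = z-score above 3 at 5 µM with at least 500 cells counted in the well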
BB579 growth dn = chemicals that inhibit yeast BB579 growth in restrictive medium (lifespan-shortening candidates); 140,000 compounds, 0.51% hits; inhibition, % at 10 µM; S. cerevisiae BB579 growth, OD615, 48 h;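 active = inhibition above a set limit, 3 SD over the mean compound inhibition, cut at about 44% in these data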
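Assay system – yeast BB579 (DeaD) · Dosing – single compound dose of 10 µM, 0.25% DMSO final · Detection – OD615 turbidity measurement · Buffer or medium – CSMM-D restrictive synthetic medium containing dextrose (glucose) · Benchmarks – positive control amphotericin B 10 µg/mL · Incubation – 48 h exposure, 30 °C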
Insulin prom inh = TRM-6 insulin promoter activity inhibition | 130,000 compounds, 0.9% hits | TRM-6 cells (human fetal islet line), insulin promoter-eGFP reporter, imaging; reporter expression induced with tamoxifen | inhibition, % at 2 µM;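 active = inhibition above the mean plus 3 SD, with well images judged a real hit on visual review, cut at about 60% in these data, passing the limit was not always enough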
RAM inhibit = inhibitors of the yeast RAM network; S. cerevisiae dse1pr::URA3 reporter, 5-FOA growth OD615, 2 d; analog-sensitive cbk1-as2 kinase mutant strain; inhibition, % at 50 µM; 190,000 compounds, 1.8% hits; AID 868;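 active = inhibition above a set limit, 3 SD over mean compound inhibition, cut at about 8.4% in these data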;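 also: inhibition rescues growth on 5-FOA so higher OD means more RAM inhibition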
Yeast life ext = extends the lifespan of yeast; S. cerevisiae growth with nicotinamide, OD615; deaD strain in restrictive glucose medium; inhibition of the nicotinamide effect, % at 10 µM; 130,000 compounds, 0.68% hits; AID 775;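 active = inhibition above a set limit, placed 3 SD over the median of all compounds, cut at about 26% in these data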
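assay system = DeaD-strain S. cerevisiae | measured by = absorbance at 615 nm | probe or stimulus = nicotinamide 1.5 mM | buffer or medium = CSMM-D glucose medium, restrictive | times = 48 h at 30 °C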
Numbers stand for hits; - = inactive; ? = inconclusive; . = no result given.

SMILES	Insulin prom up	BB579 growth dn	Insulin prom inh	RAM inhibit	Yeast life ext
CC1CC(CC(C)C(=O)NC(=S)Nc2ccc(S(N)(=O)=O)cc2)C(=O)O1 (stereo not given)	-	.	-	-	.
CCOC(=O)c1c(-c2ccc(C)o2)csc1NC(=O)CN1CCN(CC)CC1	?	-	-	-	-
O=C(Nc1ccc(OC(F)(F)C(F)F)c(NC(=O)c2cccc(F)c2)c1)c1cccc(F)c1	.	-	-	-	-
O=c1c(Cl)c(Cl)cnn1Cc1nnc(-c2ccccc2Br)o1	?	.	.	-	.
Cc1ccc(C(=O)Oc2cccc(NC(=O)c3ccccc3)c2)cc1C	-	-	-	10	-
O=C(Cn1c(-c2ccccn2)nc2ccccc21)N/N=C/c1cccnc1	-	.	.	.	.
C=C1N(c2cccc(Cl)c2)C(=O)OC1(C)C	-	.	.	-	.
N#CCCn1cc(C(=O)Nc2ccc(C(=O)O)cc2)c(-c2ccc([N+](=O)[O-])cc2)n1	.	.	.	8.8	.
CCCCn1c(N)c(Br)c(=O)[nH]c1=O	-	.	.	.	.
O=C(CSCC(=O)Nc1ccc2ccccc2c1)NCc1ccccc1	-	-	.	-	-
Cn1c(CCNC(=O)c2ccc(Cl)c(Cl)c2)nnc1SCc1ccc(Cl)c(Cl)c1	-	-	-	8.8	-
CCS(=O)(=O)N1CCC(C(=O)NCC2CCCO2)CC1 (stereo not given)	-	-	.	-	-
CCCCn1c(N)c(NCCC(C)C)c(=O)[nH]c1=O	-	-	82.1	-	-
COc1ccc(S(=O)(=O)N2CCCCCC2)cc1Br	-	.	.	-	.
COc1ccc(Nc2nc(CN3CCOCC3)nc3sc4c(c23)CCC(C)C4)cc1OC (stereo not given)	-	-	-	-	-
O=C(NC1CCCCC1)C12CC3CC(CC(Cl)(C3)C1)C2	-	-	.	-	-
O=C(NCCc1ccccn1)c1cc(-c2cccc3ccccc23)nc2ccccc12	-	-	.	-	28
O=C1C(Cl)=C(N2CCCCC2)C(=O)C(Cl)=C1c1cnc(N2CCCCC2)s1	.	-	-	9.5	.
O=C(O)CCC(=O)N1CN2CN(C(=O)CCC(=O)O)CC([N+](=O)[O-])(C2)C1	-	.	.	.	.
Cc1ccccc1OCCN(C#N)c1nc(N(C)C)nc(N(C)C)n1	-	.	.	-	.
O=C(/C=C/c1ccccc1)Nc1ncn[nH]1	-	-	-	-	36
CCN(C(=O)CSc1nnc2nc(C)cc(C)n12)c1ccccc1	-	.	.	-	.
CC1CC(=O)NN1C(=O)c1ccccc1 (stereo not given)	-	.	.	.	.
O=c1[nH][nH]cc1C=Nc1ccccc1O	-	50.3	.	-	-
CC(C)OC(=O)c1cccnc1N1CCN(c2cccc(Cl)c2)CC1	-	.	.	-	.
SMILES	Insulin prom up	BB579 growth dn	Insulin prom inh	RAM inhibit	Yeast life ext
COC(=O)c1sccc1NC(=O)CSc1cccc(Cl)c1Cl	.	-	-	8.7	-
O=C(Cn1c(-c2cscn2)nc2ccccc21)Nc1ccc2ccccc2c1	-	-	-	11	-
COc1cc(CN2CCCC(CO)(Cc3cccc(Cl)c3)C2)cc2c1OCO2 (stereo not given)	-	.	.	-	.
O=C1NN(c2ccccc2)C(=O)/C1=C/c1coc2ccccc2c1=O	-	-	-	-	26.2
O=C(NCc1ccccn1)C(=O)NCc1ccccn1	-	.	80.0	-	.
COc1cccc(CCC(=O)O)c1OC	.	-	88.9	-	-
Cc1ccc(C2(c3noc(CN(C)Cc4cnn(C)c4)n3)CCCC2)cc1	-	.	.	-	.
COC(=O)C1=C(C)N=C2SC(C#N)=C(N)N2C1c1cccc(OC)c1 (stereo not given)	-	-	100	-	-
CN(C(=O)COC(=O)c1ccc2ccccc2n1)C1CCS(=O)(=O)C1 (stereo not given)	.	.	.	-	.
CCOC(=O)c1nn(-c2ccc(Cl)cc2)c2nc(Nc3ccccc3)cc(=O)n12	-	-	-	-	-
CCc1cccc(CC)c1NC(=O)CSc1nnc(CCC(=O)O)c(=O)[nH]1	.	.	-	-	.
C=CCn1c(SCCN2CCCC2)nc2c([nH]c3ccccc32)c1=O	-	.	-	-	.
Cn1c(=O)c2c(nc(Br)n2Cc2ccccc2Cl)n(C)c1=O	-	-	.	-	-
CC(C)NC(=O)NS(=O)(=O)c1cnccc1N1CCCCC1	.	-	-	-	.
N#CC1(Cc2ccccc2)c2ccccc2C=CN1C(=O)c1ccccc1 (stereo not given)	-	-	-	8.7	-
CS(=O)(=O)c1nc(-c2cccs2)cc(C(F)(F)F)n1	-	-	-	-	52
COc1ccc(-c2nc3c4c(ncn3n2)-c2ccccc2CC42CCCC2)cc1	-	-	.	-	-
O=c1cc(-c2ccccc2)nc(SCc2ccccc2F)[nH]1	-	.	-	9.3	.
N#CCc1nc(CSc2nc3ccccc3s2)cs1	4	-	-	-	-
CCCCCCn1c(CN2CCN(Cc3ccccc3)CC2)nc2c1c(=O)n(C)c(=O)n2C	-	-	-	-	27
CCC(C)N(CC(=O)Nc1cccc(C)c1C)C(=O)CCl (stereo not given)	-	.	100.0	-	.
Cc1c(NC(=O)C(C)OC(=O)C23CC4CC(CC(Br)(C4)C2)C3)c(=O)n(-c2ccccc2)n1C (stereo not given)	-	.	.	-	.
CCOc1cc(-n2ncc(C#N)c2N)nc(SC)n1	-	-	-	-	.
CCCCCCCCCCC(=O)NNC(=O)c1c(O)c2ccccc2n(CC)c1=O	-	.	-	8.8	.
CC(=O)c1ccc(NC(=O)C(C)OC(=O)c2ccc(NS(=O)(=O)c3ccc(F)c(F)c3)cc2)cc1 (stereo not given)	-	-	-	9.2	-
SMILES	Insulin prom up	BB579 growth dn	Insulin prom inh	RAM inhibit	Yeast life ext
CC(C)C(c1nnnn1Cc1ccccc1)N1CCN(Cc2ccc3c(c2)OCO3)CC1 (stereo not given)	.	-	.	-	64.7
CCn1ncc(/C=N/NC(=O)c2ccc3c(c2)OCO3)c1C	-	-	.	-	120
COc1cccc(NC(=O)Cc2ccccc2)c1	-	-	73	-	-
O=c1cc(CSc2nnc(-c3cccs3)n2Cc2ccccc2)nc2sc3ccccc3n12	?	-	.	8.6	-
CCOC(=O)C1=C(CSc2nc(-c3ccccc3)ccc2C#N)OC(N)=C(C#N)C1c1ccccc1 (stereo not given)	-	-	-	8.6	-
CCOc1ccc(NC(=O)CSc2nc(-c3cccs3)cc(C(F)(F)F)n2)c([N+](=O)[O-])c1	-	-	-	-	-
CCc1nccn1S(=O)(=O)c1cc(Br)ccc1OC	-	-	-	-	-
CCN1C(=O)/C(=C\c2nc3ccccc3c(=O)n2-c2ccccc2)c2ccccc21	-	-	-	9.6	-
CCOC(=O)CCc1c(C)nc(SCCCn2c(=O)[nH]c3ccccc32)c(C#N)c1C	-	-	-	9.4	-
CCC1CN(C(=O)Nc2ccc(C)cc2)c2cc(C)ccc2O1 (stereo not given)	.	.	-	-	.
C=COC(=O)CSc1nc(-c2cccs2)ccc1C#N	-	-	.	-	-
